# Reference: ChEMBL document CHEMBL1145909, “Optically active mexiletine analogues as stereoselective blockers of voltage-gated Na(+) channels” (J Med Chem, 2003)
# Experiments:
# [1] = Half-maximal concentration producing a phasic block (cumulative sodium current reduction at 10 HZ stimulation frequency) in Rana esculenta muscle; type: functional, tissue-based, Muscle tissue
# How it was run: (§1)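 Three-vaseline-gap voltage clamp on single fibers microdissected from the ventral branch of Rana esculenta semitendinosus. After 10 min equilibration, Na⁺ currents recorded at 10 °C from a holding potential of -100 mV. Compounds diluted daily from stocks in physiological/external solution, DMSO at most 0.2%. IC50 from a nonlinear least-squares fit of concentration-response curves; data as mean ± SEM.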
# [2] = Half-maximal concentration producing a tonic block (blocking sodium channels at resting conditions during infrequent depolarizing pulses) in Rana esculenta muscle; type: functional, tissue-based, Muscle tissue; how it was run: as §1
# Pelophylax lessonae [3] = assay: Relative potency producing phasic block, relative to mexileitine
# Pelophylax lessonae [4] = assay: Ratio of the concentrations of tonic block to that of phasic block; type: functional
IC50 [1],IC50 [2],SMILES,Relative potency (Pelophylax lessonae [3]),Ratio (Pelophylax lessonae [4])
23 µM,54 µM,Cc1cccc(C)c1OC[C@@H](C)N [(R)-MEXILETINE],1,2
27 µM,114 µM,Cc1cccc(C)c1OC[C@H](C)N [(S)-MEXILETINE],1,4
29 µM,83 µM,Cc1cccc(C)c1OCC(C)N (stereo unspecified) [MEXILETINE],–,3
